For 13 compounds, Activity results are on record in ChEMBL document CHEMBL2390833, “Elucidation of the pharmacophore of echinocystic acid, a new lead for blocking HCV entry” (Eur J Med Chem, 2013).

Data set [1] deals with Hepatitis C virus. The experiment in a line: Antiviral activity against Hepatitis C virus assessed as blockage of HCV pseudo paricle entry to human Hep3B cells at 1 uM after 72 hrs. In kind it is functional, Hepacivirus hominis, Hep 3B2.
Data set [2] concerns Vesicular stomatitis virus. Description: Antiviral activity against Vesicular stomatitis virus assessed as blockage of VSV pseudo paricle entry to human Hep3B cells at 1 uM after 72 hrs. The data set is classed as functional, Hep 3B2.
Data set [3] relates to Hepatitis C virus. Description: Antiviral activity against Hepatitis C virus assessed as blockage of HCV pseudo paricle entry to human Hep3B cells at 5 uM after 72 hrs. In kind it is functional, Hepacivirus hominis, Hep 3B2.
Data set [4] has as its system Vesicular stomatitis virus. Description: Antiviral activity against Vesicular stomatitis virus assessed as blockage of VSV pseudo paricle entry to human Hep3B cells at 5 uM after 72 hrs. The data set is classed as functional, Hep 3B2.
Data set [5] in a line: Hemolytic activity in rabbit RBC assessed as hemolysis after 60 mins by microtitre plate reader analysis. In kind it is ADME, cell-based, Oryctolagus cuniculus. As to conditions: erythrocyte, 1 h. The gist of the method:
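Rabbit erythrocytes at 2% (5 × 10⁸ RBC/mL) in PBS, pH 7.4, exposed to serially diluted compounds for 60 min at 37 °C. Hemolysis was read as absorbance at 541 nm, and percentage hemolysis was calculated by the routine method.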

Consider `CC1(C)C[C@H]2C3=CC[C@@H]4[C@@]5(C)CC[C@H](O)C(C)(C)[C@@H]5CC[C@@]4(C)[C@]3(C)C[C@@H](O)[C@@]2(C(=O)O)C[C@@H]1O`, for which the Activity is listed as -5.7% in the data set on Hepatitis C virus [1], 20.7% in data set [2], 18.4% with Hepatitis C virus [3] and 33.2% in data set [4].

With `CC1(C)[C@@H](O)CC[C@]2(C)[C@H]3CC=C4[C@@H]5C[C@](C)(CO)CC[C@]5(C(=O)O)[C@H](O)C[C@@]4(C)[C@]3(C)CC[C@@H]12`, the Activity with Hepatitis C virus [1] was 16.5%; in data set [5], “Non-toxic”; in data set [2], -2.5%; with Hepatitis C virus [3], 36.5%; in data set [4], 3.6%.

As to `CC1(C)CC[C@]2(C(=O)O)[C@H](O)C[C@]3(C)C(=CC[C@@H]4[C@@]5(C)CC[C@H](O)C(C)(C)[C@@H]5C[C@H](O)[C@]43C)[C@@H]2C1`, the Activity in the data set with Hepatitis C virus [1] was 30.4%; in data set [5], “Non-toxic”; in data set [2], 1.6%; with Hepatitis C virus [3], 53.5%; in data set [4], 5.6%.

As to `CC1(C)CC[C@]2(C(=O)O)[C@H](O)C[C@]3(C)C(=CC[C@@H]4[C@@]5(C)[C@H](O)C[C@H](O)C(C)(C)[C@@H]5CC[C@]43C)[C@@H]2C1`, the Activity in the data set on Hepatitis C virus [1] is recorded as 14.3%; in data set [5], “Non-toxic”; in data set [2], 7.9%; with Hepatitis C virus [3], 35.2%; in data set [4], 11.8%.

On to `CC1(C)CC2=C3C=C[C@@H]4[C@@]5(C)CC[C@H](O)C(C)(C)[C@@H]5CC[C@@]4(C)[C@]3(C)C[C@@H](O)[C@@]23C[C@@H]1OC3=O`, for which the Activity with Hepatitis C virus [1] is 11.6%; in data set [5], “Non-toxic”; in data set [2] it was -16.2%; in the data set on Hepatitis C virus [3], 31.7%; in data set [4] it was -10.3%.

Consider `CC1(C)C[C@H]2C3=CC[C@@H]4[C@@]5(C)CC[C@H](O)C(C)(C)[C@@H]5[C@H](O)C[C@@]4(C)[C@]3(C)C[C@@H](O)[C@@]23C[C@@H]1OC3=O`, for which the Activity was -1% in the data set on Hepatitis C virus [1]; “Non-toxic” in data set [5]; -8.3% in data set [2]; 4.7% in the data set with Hepatitis C virus [3]; -24% in data set [4].

Regarding `CC1(C)C[C@H]2C3=CC[C@@H]4[C@@]5(C)[C@H](O)C[C@H](O)C(C)(C)[C@@H]5CC[C@@]4(C)[C@]3(C)C[C@@H](O)[C@@]23C[C@@H]1OC3=O`, the Activity with Hepatitis C virus [1] is given as 28.9%; in data set [5], “Non-toxic”; in data set [2], 1.8%; with Hepatitis C virus [3], 72.6%; in data set [4] it was 19.2%.

For `CC1(C)CC[C@@]2(C(=O)O)C(=C3C=C[C@@H]4[C@@]5(C)CC[C@H](O)C(C)(C)[C@@H]5C[C@H](O)[C@@]4(C)[C@]3(C)C[C@H]2O)C1`, the Activity is reported as 22.2% in the data set on Hepatitis C virus [1], -13.7% in data set [2], 31.9% in the data set with Hepatitis C virus [3] and -4.4% in data set [4].

As for `CC1(C)CC[C@]2(C(=O)O)[C@H](O)C[C@]3(C)C(=CC[C@@H]4[C@@]5(C)CCC(=O)C(C)(C)[C@@H]5CC[C@]43C)[C@@H]2C1`, the Activity in the data set with Hepatitis C virus [1] was 7.5%; in data set [5] it was “Non-toxic”; in data set [2], -2.5%; in the data set on Hepatitis C virus [3] it was 41.6%; in data set [4] it was 13.6%.

On to `CC1(C)CC[C@@]2(C(=O)O)C(=C3C=C[C@@H]4[C@@]5(C)[C@H](O)C[C@H](O)C(C)(C)[C@@H]5CC[C@@]4(C)[C@]3(C)C[C@H]2O)C1`, for which the Activity is listed as 2.3% with Hepatitis C virus [1], -15.8% in data set [2], 26.3% in the data set on Hepatitis C virus [3] and 5.9% in data set [4].

As to `CC1(C)C(=O)CC[C@]2(C)[C@H]3CC=C4[C@@H]5C[C@](C)(CO)CC[C@]5(C(=O)O)[C@H](O)C[C@@]4(C)[C@]3(C)CC[C@@H]12`, the Activity in the data set on Hepatitis C virus [1] was 3.1%; in data set [2] it was -20%; in the data set with Hepatitis C virus [3] it was -3.3%; in data set [4], 10.7%.

Take `CC1(C)C[C@H]2C3=CC[C@@H]4[C@@]5(C)CC[C@H](O)C(C)(C)[C@@H]5CC[C@@]4(C)[C@]3(C)C[C@@H](O)[C@@]23C[C@@H]1OC3=O`: the Activity in the data set on Hepatitis C virus [1] is given as 13.9%; in data set [5] it was “Non-toxic”; in data set [2], -17.3%; with Hepatitis C virus [3] it was 31.9%; in data set [4], -12.1%.

Consider `CC1(C)CC[C@]2(C(=O)O)[C@H](O)C[C@]3(C)C(=CC[C@@H]4[C@@]5(C)CC[C@H](O)C(C)(C)[C@@H]5CC[C@]43C)[C@H]2C1` [ECHINOCYSTIC ACID], for which the Activity in the data set on Hepatitis C virus [1] is reported as 21.3%; in data set [2], -0.1%; in the data set on Hepatitis C virus [3], 75.5%; in data set [4] it was -0.1%.
